21 compounds from ChEMBL document CHEMBL3112570, “Design, synthesis, and evaluation of pyrrolo[2,1-f][1,2,4]triazine derivatives as novel hedgehog signaling pathway inhibitors” (Bioorg Med Chem, 2014) can be followed below.

SMILES strings stand for the structures.

Series [1] in a line: Inhibition of hedgehog signaling pathway in mouse NIH/3T3 cells after 48 hrs by Gli-luciferase reporter gene assay. The format is cell-based. The conditions noted are these: NIH3T3, 48 h. An outline of the steps: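 NIH3T3 cells stably carrying a Gli-luciferase reporter, kept in DMEM + 10% FBS with puromycin. Seeded at 2 × 10⁴ cells/well and cultured overnight at 37 °C, 5% CO₂. Compounds added as an 8-point series (0.05–300 nM) in medium with 0.5% FBS plus Sonic Hedgehog agonist 0.7 µg/mL, n = 4 wells per concentration, 48 h. […] Lysates read by dual-luciferase.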

The nature of series [2]: AUC in Sprague-Dawley rat at 1 mg/kg, iv by LC/MS/MS analysis. Type of series: ADME, organism-based. Set-up: dose 1 mg/kg, route intravenous. Particulars: plasma. In outline: (§1)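 Sprague-Dawley rats dosed iv at 1 mg/kg (n = 3). Blood samples were centrifuged at 4000 rpm for 5 min at 4 °C to give plasma. PK parameters were derived from plasma concentration-time data by noncompartmental analysis.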

Series [3] is described as follows: Apparent volume of distribution in Sprague-Dawley rat at 1 mg/kg, iv by LC/MS/MS analysis. The format is ADME, organism-based. Set-up: dose 1 mg/kg, route intravenous. The conditions noted are these: in vivo, read-out: Vz. In outline: as §1
A short description of series [4]: Mean residence time (0 to t) in Sprague-Dawley rat at 1 mg/kg, iv by LC/MS/MS analysis. Type of series: ADME, organism-based. Set-up: dose 1 mg/kg, route intravenous. Particulars: in vivo. An outline of the steps: as §1
Series [5] is described as follows: Elimination half life in Sprague-Dawley rat at 1 mg/kg, iv by LC/MS/MS analysis. Type of series: ADME, organism-based. More on the design: dose 1 mg/kg, route intravenous. Particulars: in vivo, read-out: beta t1/2 (converted). In outline: as §1
Series [6] can be described thus: Cmax in Sprague-Dawley rat at 1 mg/kg, iv by LC/MS/MS analysis. The format is ADME, organism-based. Set-up: dose 1 mg/kg, route intravenous. The conditions noted are these: in vivo. An outline of the steps: as §1
The nature of series [7]: Clearance in Sprague-Dawley rat at 1 mg/kg, iv by LC/MS/MS analysis. The format is ADME, organism-based. More on the design: dose 1 mg/kg, route intravenous. Particulars: in vivo. An outline of the steps:
as §1

In series [1], `Cc1cccc(C)c1NC(=O)c1ccc(Nc2nc(C)c(C)c(-c3ccc(OC(F)(F)F)cc3)n2)cc1` gave a half-maximal inhibitory concentration (IC50) of 1.6 nM.
On the same count and under the same terms, to `Cc1cc(-c2ccc(OC(F)(F)F)cc2)nc(Nc2ccc(C(=O)Nc3c(C)cccc3C)cc2)n1` belongs 1.4 nM; to `CCCc1cc(-c2ccc(OC(F)(F)F)cc2)nc(Nc2ccc(C(=O)Nc3c(C)cccc3C)cc2)n1`, 0.8 nM; to `CCc1cnc(Nc2ccc(C(=O)Nc3c(C)cccc3C)cc2)nc1-c1ccc(OC(F)(F)F)cc1`, 5.3 nM.
Same read-out and setting: in the case of `Cc1ccc(CN2CCCCC2)cc1NC(=O)c1ccc(Nc2nc(-c3cnn(C)c3)c3cccn3n2)cc1` it was 11.1 nM.
Still for that read-out and setting: in the case of `Cc1ccc(CN2CCCC2)cc1NC(=O)c1ccc(Nc2nc(-c3cnn(C)c3)c3cccn3n2)cc1` it was 12.3 nM; in that of `Cc1ccc(CN2CCOCC2)cc1NC(=O)c1ccc(Nc2nc(-c3ccccc3)c3cccn3n2)cc1`, 1.5 nM.
For the compound `Cc1ccc(CN2CCOCC2)cc1NC(=O)c1ccc(Nc2nc(-c3ccccn3)c3cccn3n2)cc1`, the AUC in series [2] was 764 ng·h/mL. The IC50 in series [1] amounted to 0.97 nM. In addition, the Vd in series [3] is 2.85 L/kg. Besides, the MRT last in series [4] came out at 1.64 h. The half-life in series [5] is 1.51 h. In series [6], this compound displayed a maximum concentration (Cmax) of 637 ng/mL. The clearance in series [7] was 22 mL/min/kg.
In series [1], `Cc1ccc(CN2CCOCC2)cc1NC(=O)c1ccc(Nc2nc(-c3cccnc3)c3cccn3n2)cc1` returned a half-maximal inhibitory concentration (IC50) of 1.6 nM.
In series [2], `Cc1ccc(CN2CCOCC2)cc1NC(=O)c1ccc(Nc2nc(-c3ccc(OC(F)(F)F)cc3)c3cccn3n2)cn1` registered an exposure (AUC) of 1940 ng·h/mL. For the same compound, the half-maximal inhibitory concentration (IC50) in series [1] amounted to 1.1 nM. In addition, in series [3], the Vd amounted to 5.97 L/kg. The compound further came in with an MRT last in series [4] of 3.49 h. Moreover, in series [5], the half-life was 8.34 h. In addition, the peak concentration (Cmax) in series [6] was 4190 ng/mL. This compound showed a clearance in series [7] of 8.38 mL/min/kg.
The compound `O=C(Nc1cccc(CN2CCOCC2)c1)c1ccc(Nc2nc(-c3ccc(OC(F)(F)F)cc3)c3cccn3n2)cn1` showed a half-maximal inhibitory concentration (IC50) in series [1] of 8.8 nM.
Still for that read-out and setting: in the case of `Cc1ccc(CN2CCOCC2)cc1NC(=O)c1ccc(Nc2nc(-c3ccccn3)c3cccn3n2)cn1` it was 1.1 nM.
On the same count and under the same terms, in the case of `Cc1ccc(CN2CCOCC2)cc1NC(=O)c1ccc(Nc2nc(-c3ccccn3)c3cccn3n2)c(F)c1` it was 0.73 nM; in that of `Cc1ccc(CN2CCCCC2)cc1NC(=O)c1ccc(Nc2nc(-c3ccc(OC(F)(F)F)cc3)c3cccn3n2)cc1`, 0.62 nM.
Still for that read-out and setting: in the case of `Cc1ccc(CN2CCCC2)cc1NC(=O)c1ccc(Nc2nc(-c3ccc(OC(F)(F)F)cc3)c3cccn3n2)cc1` it was 1.7 nM.
In turn, `Cc1ccc(CN2CCOCC2)cc1NC(=O)c1ccc(Nc2nc(-c3cnn(C)c3)c3cccn3n2)cc1` returned an AUC in series [2] of 791 ng·h/mL. Moreover, the IC50 in series [1] amounted to 1.2 nM. Also, the Vd in series [3] came to 2.19 L/kg. The compound further displayed an MRT last in series [4] of 1.31 h. In addition, the half-life in series [5] was 1.23 h. Moreover, in series [6], the highest concentration (Cmax) worked out at 1070 ng/mL. Besides, in series [7], the clearance was 21.1 mL/min/kg.
In series [1], `Cc1ccc(CN2CCN(C)CC2)cc1NC(=O)c1ccc(Nc2nc(-c3cnn(C)c3)c3cccn3n2)cc1` came in with an IC50 of 7.5 nM.
The same measure, in the same setting: to `Cc1ccc(CN2CCN(C)CC2)cc1NC(=O)c1ccc(Nc2nc(-c3ccc(OC(F)(F)F)cc3)c3cccn3n2)cc1` belongs 1.7 nM.
In the case of `Cc1cccc(C)c1NC(=O)c1ccc(Nc2nc(-c3ccc(OC(F)(F)F)cc3)c3cccn3n2)cc1`, the exposure (AUC) in series [2] was 1430 ng·h/mL. In series [1], this compound registered an IC50 of 1.6 nM. Besides, in series [3], the Vd worked out at 12.6 L/kg. The same compound showed an MRT last in series [4] of 4.68 h. Further, the half-life in series [5] was 15.2 h. The compound further showed a Cmax in series [6] of 2440 ng/mL. Also, the clearance in series [7] was 9.66 mL/min/kg.
`Cc1ccc(CN2CCOCC2)cc1NC(=O)c1ccc(Nc2nc(-c3ccc(OC(F)(F)F)cc3)c3cccn3n2)cc1`: the AUC in series [2] stood at 2230 ng·h/mL. The IC50 in series [1] turned out to be 0.83 nM. For the same compound, in series [3], the Vd came to 5.23 L/kg. In series [4], this compound returned an MRT last of 4.83 h. The half-life in series [5] is 8.86 h. For the same compound, the Cmax in series [6] came out at 2720 ng/mL. Moreover, the clearance in series [7] was 6.9 mL/min/kg.
In series [2], `CS(=O)(=O)c1ccc(C(=O)Nc2ccc(Cl)c(-c3ccccn3)c2)c(Cl)c1` [VISMODEGIB] displayed an AUC of 2460 ng·h/mL. The 50% inhibitory concentration (IC50) in series [1] worked out at 7.2 nM. This compound gave an MRT last in series [4] of 2.23 h. For the same compound, in series [5], the half-life is 1.64 h. This compound also came in with a Cmax in series [6] of 1250 ng/mL. Further, in series [7], the clearance was 6.77 mL/min/kg.
